Assay results published in ChEMBL document CHEMBL1132972, “Pyrrolidine inhibitors of human cytosolic phospholipase A(2)” (J Med Chem, 2000).
pIC50: −log10 of the molar value.

Legend:
[1] = tested on: THP-1; assay: Inhibition of arachidonic acid production from THP-1 cells stimulated with A-23187 using cellular assay; assay type: functional, cell-based; details: Homo sapiens
Summary of the method: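 DMSO-differentiated THP-1 cells (1.3% DMSO for 2 days in RPMI 1640/10% FCS), washed with PBS, held in Hanks' saline pH 7.6 plus 0.1% BSA. Preincubated with inhibitor 15 min at 37 °C, then stimulated with 3 µM calcium ionophore A23187 for 20 min at 37 °C. Arachidonic acid release measured; IC50, mean ± SD, n=3 independent determinations.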

[2] = target: T1, Cytosolic phospholipase A2 (Homo sapiens, UniProt P47712); assay: Inhibition of Human cPLA2 alpha using Enzyme assay(PC/DOG assay)
T1 sequence (P47712 whole entry): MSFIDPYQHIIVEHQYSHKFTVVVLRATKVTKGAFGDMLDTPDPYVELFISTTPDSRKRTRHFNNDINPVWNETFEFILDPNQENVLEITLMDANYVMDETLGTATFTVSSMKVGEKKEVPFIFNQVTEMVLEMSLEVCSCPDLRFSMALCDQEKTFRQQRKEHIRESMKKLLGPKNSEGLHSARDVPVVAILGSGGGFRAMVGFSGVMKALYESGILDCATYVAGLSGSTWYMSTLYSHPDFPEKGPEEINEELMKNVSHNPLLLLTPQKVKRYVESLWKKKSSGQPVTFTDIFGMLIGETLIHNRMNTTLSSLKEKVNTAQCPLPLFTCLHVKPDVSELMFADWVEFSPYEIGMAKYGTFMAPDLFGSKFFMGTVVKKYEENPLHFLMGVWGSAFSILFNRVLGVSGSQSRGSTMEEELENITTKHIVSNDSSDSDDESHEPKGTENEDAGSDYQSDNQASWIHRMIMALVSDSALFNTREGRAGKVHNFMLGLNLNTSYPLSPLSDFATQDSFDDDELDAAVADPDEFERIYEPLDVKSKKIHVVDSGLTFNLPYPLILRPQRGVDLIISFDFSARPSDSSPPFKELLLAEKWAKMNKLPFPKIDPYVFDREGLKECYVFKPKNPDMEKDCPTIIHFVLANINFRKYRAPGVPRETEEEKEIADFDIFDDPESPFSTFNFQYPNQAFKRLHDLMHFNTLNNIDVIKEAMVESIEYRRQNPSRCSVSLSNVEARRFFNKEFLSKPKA

[3] = tested on: THP-1; assay: Effect of pyrrolidine derivatives on production of eicosanoids from THP-1 cells stimulated with A-23187 using cellular assay on LTC-4; assay type: functional, cell-based; details: Homo sapiens
Summary of the method: (§1)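 THP-1 cells grown in RPMI 1640 with 10% FCS, differentiated with 1.3% DMSO for 2 days, PBS-washed, suspended in Hanks' saline pH 7.6 with 0.1% BSA. Inhibitor preincubation 15 min at 37 °C, then 3 µM A23187 for 20 min at 37 °C. Stopped on ice; supernatant LTC4 and PGE2 measured by radio immunoassay and enzyme immunoassay. IC50, mean ± SD of three independent determinations.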

[4] = tested on: THP-1; assay: Effect on production of eicosanoids from THP-1 cells stimulated with A-23187 using cellular assay on PGE-2; assay type: functional, cell-based; details: Homo sapiens; summary of the method: as §1
[5] = tested on: THP-1; assay: Effect on production of eicosanoids from THP-1 cells stimulated with A-23187 using cellular assay on PGE-2, LTC-4; assay type: functional, cell-based; details: Homo sapiens; summary of the method: as §1
[6] = tested on: THP-1; assay: Effect of pyrrolidine derivatives on production of eicosanoids from THP-1 cells stimulated with A-23187 using cellular assay on PGE-2, LTC-4; assay type: functional, cell-based; details: Homo sapiens; summary of the method: as §1

| Compound | pIC50 [1] | pIC50 [2] | pIC50 [3] | pIC50 [4] | pIC50 [5] | pIC50 [6] |
| --- | --- | --- | --- | --- | --- | --- |
| CC(C)Cc1cccc(Br)c1O[C@@H]1C[C@@H](CNC(=O)c2ccc(/C=C3\SC(=O)NC3=O)cc2)N(C(=O)c2ccccc2C(=O)c2ccc(F)cc2F)C1 | 6.66 | 7.66 |  |  |  |  |
| O=C1NC(=O)/C(=C/c2ccc(C(=O)NC[C@@H]3C[C@@H](OCc4ccccc4-c4ccccc4)CN3C(=O)c3ccc(C(=O)c4ccccc4)cc3)cc2)S1 | 5.26 | < 5.00 |  |  |  |  |
| CC(C)CN(Cc1ccccc1-c1ccccc1)[C@@H]1C[C@@H](CNC(=O)/C=C/c2ccc(/C=C3\SC(=O)NC3=O)cc2)N(C(=O)c2ccccc2C(=O)c2ccc(F)cc2)C1 | 7.28 |  |  |  |  |  |
| O=C1NC(=O)/C(=C/c2ccc(C(=O)NC[C@@H]3C[C@@H](OCc4ccccc4-c4ccccc4)CN3C(=O)c3ccccc3C(=O)c3ccc(F)cc3F)cc2)S1 | 6.64 | 7.31 |  |  |  |  |
| O=C1NC(=S)S/C1=C\c1ccc(C(=O)NC[C@@H]2C[C@@H](SCc3ccccc3-c3ccccc3)CN2C(=O)c2ccccc2C(=O)c2ccc(F)cc2)cc1 | 6.40 | 7.14 |  |  |  |  |
| O=C1NC(=O)/C(=C/c2ccc(C(=O)NC[C@@H]3C[C@@H](SCc4ccccc4-c4ccccc4)CN3C(=O)c3ccccc3C(=O)c3ccc(F)cc3)cc2)S1 | 6.60 |  |  |  |  |  |
| CC(C)Cc1cccc(Br)c1O[C@@H]1C[C@@H](CNC(=O)c2ccc(/C=C3\SC(=O)NC3=O)cc2)N(C(=O)c2ccccc2C(=O)c2ccc(F)cc2)C1 | 6.52 | 7.42 |  |  |  |  |
| O=C1NC(=O)/C(=C/c2ccc(C(=O)NC[C@@H]3C[C@@H](OCc4ccccc4-c4ccccc4)CN3C(=O)c3cccc(C(=O)c4ccccc4)c3)cc2)S1 | 5.23 | < 5.00 |  |  |  |  |
| O=C1NC(=O)/C(=C/c2ccc(C(=O)NC[C@@H]3C[C@@H](OCc4ccccc4-c4ccccc4)CN3C(=O)c3ccccc3C(=O)c3ccccc3)cc2)S1 | 6.17 | 6.78 | 6.43 | 6.39 |  |  |
| O=C1NC(=O)/C(=C/c2ccc(C(=O)NC[C@@H]3C[C@@H](Oc4ccccc4-c4ccccc4)CN3C(=O)c3ccccc3C(=O)c3ccc(F)cc3)cc2)S1 | 6.51 |  |  | 6.68 |  |  |
| O=C1NC(=S)S/C1=C\c1ccc(C(=O)NC[C@@H]2C[C@@H](OCc3ccccc3-c3ccccc3)CN2C(=O)c2ccccc2C(=O)c2ccc(F)cc2)cc1 | 6.15 | 7.05 |  |  |  |  |
| O=C1NC(=S)S/C1=C\c1ccc(C(=O)NC[C@@H]2C[C@@H](Oc3ccccc3-c3ccccc3)CN2C(=O)c2ccccc2C(=O)c2ccc(F)cc2)cc1 | 6.18 | 7.08 |  |  |  |  |
| CC(C)CN(Cc1ccccc1-c1ccccc1)[C@@H]1C[C@@H](CNC(=O)c2ccc(/C=C3\SC(=O)NC3=O)cc2)N(C(=O)c2ccccc2C(=O)c2ccc(F)cc2)C1 | 6.74 | 7.68 |  |  |  |  |
| CC(C)CN(Cc1ccccc1-c1ccccc1)[C@@H]1C[C@@H](CNC(=O)/C=C/c2ccc(/C=C3\SC(=O)NC3=O)cc2)N(C(=O)c2ccccc2C(=O)c2ccc(F)cc2F)C1 | 7.66 |  |  |  | 7.51 | 7.89 |
| CC(C)CN(Cc1ccccc1-c1ccccc1)[C@@H]1C[C@@H](CNC(=O)c2ccc(/C=C3\SC(=O)NC3=O)cc2)N(C(=O)c2ccccc2C(=O)c2ccc(F)cc2F)C1 | 7.33 | 8.21 |  |  |  |  |
| CC(C)Cc1cccc(-c2ccccc2C(C)C)c1O[C@@H]1C[C@@H](CNC(=O)c2ccc(/C=C3\SC(=O)NC3=O)cc2)N(C(=O)c2ccccc2C(=O)c2ccc(F)cc2)C1 | 7.04 | 8.28 |  |  |  |  |
| CC(C)Cc1cccc(-c2ccccc2C(C)C)c1O[C@@H]1C[C@@H](CNC(=O)c2ccc(/C=C3\SC(=O)NC3=O)cc2)N(C(=O)c2ccccc2C(=O)c2ccc(F)cc2F)C1 | 7.26 | 8.68 |  |  |  |  |
| O=C1NC(=O)/C(=C/c2ccc(C(=O)NC[C@@H]3C[C@@H](OCc4ccccc4-c4ccccc4)CN3C(=O)c3ccccc3C(=O)c3ccc(F)cc3)cc2)S1 | 6.49 | 7.11 |  |  | 6.59 | 6.59 |
| COc1ccc2c(c1)c(CC(=O)O)c(C)n2C(=O)c1ccc(Cl)cc1 [INDOMETHACIN] | < 5.00 |  |  |  | 8.44 | < 5.00 |
